Assay results from ChEMBL document CHEMBL1135439, “Imidazo[2,1-i]purin-5-ones and related tricyclic water-soluble purine derivatives: potent A(2A)- and A(3)-adenosine receptor antagonists” (J Med Chem, 2002).
Values after ≈ are worked out from the molar mass of the structure shown.

Experiments:
Adenosine receptor A2a [1] = target: T1, Adenosine receptor A2a (Rattus norvegicus, UniProt P30543); test: Binding affinity to the adenosine A2A receptor by displacement of [3H]CGS-21680 in rat brain striatal membrane; type: cell membranes
T1 sequence (P30543 whole entry): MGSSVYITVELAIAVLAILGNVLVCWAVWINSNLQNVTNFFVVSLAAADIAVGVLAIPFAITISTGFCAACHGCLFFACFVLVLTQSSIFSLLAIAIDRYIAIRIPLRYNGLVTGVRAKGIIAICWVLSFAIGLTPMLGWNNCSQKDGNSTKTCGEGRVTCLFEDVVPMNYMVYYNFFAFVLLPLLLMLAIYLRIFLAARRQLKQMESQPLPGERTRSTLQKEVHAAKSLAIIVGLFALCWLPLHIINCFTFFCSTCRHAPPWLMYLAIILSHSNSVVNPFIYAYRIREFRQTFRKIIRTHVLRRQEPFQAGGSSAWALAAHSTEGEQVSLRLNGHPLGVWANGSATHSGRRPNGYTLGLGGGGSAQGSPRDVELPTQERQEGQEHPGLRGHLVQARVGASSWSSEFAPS

Adenosine receptor A1 [2] = target: T2, Adenosine receptor A1 (Rattus norvegicus, UniProt P25099); type: cell membranes, Brain
T2 sequence (P25099 whole entry): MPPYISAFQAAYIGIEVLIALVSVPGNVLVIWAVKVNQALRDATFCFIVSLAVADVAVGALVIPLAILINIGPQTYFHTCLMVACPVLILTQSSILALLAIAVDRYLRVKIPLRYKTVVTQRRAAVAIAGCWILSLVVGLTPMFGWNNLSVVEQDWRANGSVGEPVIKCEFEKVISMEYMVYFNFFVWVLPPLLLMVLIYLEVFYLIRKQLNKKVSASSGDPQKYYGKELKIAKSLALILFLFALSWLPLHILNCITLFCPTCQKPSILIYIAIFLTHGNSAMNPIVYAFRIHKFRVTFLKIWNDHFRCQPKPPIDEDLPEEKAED

[3] = target: T3, Adenosine receptor A1 (Rattus norvegicus) (UniProt P25099); test: (§1) Inhibition against Adenosine A1 receptor of rat fat cell membranes (functional antagonist activity)
T3 sequence (whole entry): T2 sequence (P25099 whole entry)

[4] = target: Adenosine receptor A2a (Rattus norvegicus) (UniProt P30543); test: (§2) Inhibition against A2A-Adenosine Receptor of rat PC12 cell membranes (functional antagonist activity); type: cell-based; conditions: PC-12
Adenosine receptor A2a (Rattus norvegicus), sequence (P30543 whole entry): as the sequence (P30543 whole entry) above

[5] = target: T4, Adenosine receptor A2b (Mus musculus) (UniProt Q60614); test: (§3) Inhibition against A2B-Adenosine Receptor in mouse NIH 3T3 fibroblast cell membranes (functional antagonist activity); type: cell-based
T4 sequence (whole entry): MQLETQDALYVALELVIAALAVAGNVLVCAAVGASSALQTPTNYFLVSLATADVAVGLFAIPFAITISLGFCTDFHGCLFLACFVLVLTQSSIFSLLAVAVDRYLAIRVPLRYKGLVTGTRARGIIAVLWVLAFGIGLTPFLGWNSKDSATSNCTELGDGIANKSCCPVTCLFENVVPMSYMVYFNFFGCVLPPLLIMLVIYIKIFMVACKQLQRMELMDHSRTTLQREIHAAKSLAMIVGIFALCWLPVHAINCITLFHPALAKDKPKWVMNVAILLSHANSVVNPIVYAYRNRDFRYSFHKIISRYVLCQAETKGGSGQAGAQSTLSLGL
Outline: (§4)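 Adenylate cyclase assay measuring antagonism of NECA-stimulated AC in rat PC12 membranes (A2A) or NIH 3T3 fibroblast membranes (A2B). KB was obtained from the Schild equation, using the ratio of NECA EC50 values with and without antagonist.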

Adenosine receptor A3 = target: T5, Adenosine receptor A3 (Homo sapiens, UniProt P0DMS8); test: Binding affinity against human recombinant Adenosine A3 receptor stably expressed in HEK293 cells by displacing [125I]AB-MECA radioligand; type: cell-based
T5 sequence (P0DMS8 whole entry): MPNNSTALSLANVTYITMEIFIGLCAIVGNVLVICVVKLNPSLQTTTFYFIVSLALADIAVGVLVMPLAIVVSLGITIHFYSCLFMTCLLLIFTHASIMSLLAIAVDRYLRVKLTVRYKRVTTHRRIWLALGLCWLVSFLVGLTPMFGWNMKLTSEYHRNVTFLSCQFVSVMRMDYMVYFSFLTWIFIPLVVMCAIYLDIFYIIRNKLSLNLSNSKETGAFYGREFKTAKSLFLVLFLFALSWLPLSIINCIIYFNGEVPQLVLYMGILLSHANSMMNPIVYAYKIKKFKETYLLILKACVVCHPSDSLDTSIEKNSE

[6] = target: T3, Adenosine receptor A1 (Rattus norvegicus); test: Percent displacement of [3H]CHA from Adenosine A1 receptor of rat brain cortical membrane at 10 uM
Outline: (§5)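 Single-concentration inhibition of [3H]CHA binding to rat cerebral cortical membrane A1 receptors, reported as percent displacement at the stated test concentration. Nonspecific binding was determined with 10 μM 2-chloroadenosine.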

[7] = target: Adenosine receptor A2a (Rattus norvegicus) (UniProt P30543); test: Percent displacement of [3H]CGS-21680 from Adenosine A2A receptor of rat brain striatal membrane at 30 uM
Outline: (§6)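 Single-concentration inhibition of [3H]CGS21680 binding to rat striatal membrane A2A receptors, reported as percent displacement at the stated test concentration. Nonspecific binding was defined with 20 μM 2-chloroadenosine.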

Adenosine receptor A1 [8] = target: T2, Adenosine receptor A1; test: as §1
Outline: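 Adenylate cyclase assay in rat fat cell membranes measuring antagonism of R-PIA-elicited AC inhibition. KB was obtained from the Schild equation, using the ratio of R-PIA IC50 values with and without antagonist.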

Adenosine receptor A2b = target: T6, Adenosine receptor A2b (Mus musculus, UniProt Q60614); test: as §3; type: cell-based; outline: as §4
T6 sequence (Q60614 whole entry): T4 sequence (whole entry)

Adenosine receptor A2a [9] = target: T1, Adenosine receptor A2a; test: as §2; type: cell-based, PC-12; outline: as §4
[10] = Water solubility of the compound; type: ADME; conditions: read-out: S
[11] = target: Adenosine receptor A2a (Rattus norvegicus) (UniProt P30543); test: Binding affinity against Adenosine A2A receptor by displacement of [3H]CGS-21680 radioligand in rat brain striatal membrane at 30 uM; type: cell membranes; outline: as §6
[12] = target: T3, Adenosine receptor A1 (Rattus norvegicus); test: Percent displacement of [3H]CHA from Adenosine A1 receptor of rat brain cortical membrane at 3 uM; outline: as §5
[13] = target: T4, Adenosine receptor A2b (Mus musculus); test: Inhibition against A2B-Adenosine Receptor in mouse NIH 3T3 fibroblast cell membranes; type: cell-based
Outline: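 Functional adenylate cyclase assay in NIH 3T3 fibroblast cell membranes: test compounds antagonize NECA-induced stimulation of AC (cAMP accumulation). K_B is calculated with the Schild equation from the ratio of NECA EC50 values with and without antagonist.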

[14] = target: T7, Adenosine receptor A3 (Homo sapiens) (UniProt P0DMS8); test: Percent displacement against human Adenosine A3 receptor expressed in HEK293 cells by displacing [125I]AB-MECA at 10 uM; type: cell-based
T7 sequence (whole entry): T5 sequence (P0DMS8 whole entry)

[15] = Water solubility was determined.; type: ADME
Outline: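 A saturated aqueous solution was prepared and the undissolved residue filtered off. The filtrate was diluted with water and its UV absorbance read at λmax. Concentration was calculated from a previously determined calibration curve for each compound.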

[16] = target: T3, Adenosine receptor A1 (Rattus norvegicus); test: Percent displacement of [3H]CHA from Adenosine A1 receptor of rat brain cortical membrane at 250 uM; outline: as §5
[17] = target: T7, Adenosine receptor A3 (Homo sapiens); test: Percent displacement against human recombinant Adenosine A3 receptor expressed in HEK293 cells by displacing [125I]AB-MECA at 100 uM; type: cell-based
[18] = target: T3, Adenosine receptor A1 (Rattus norvegicus); test: Percent displacement of [3H]CHA from Adenosine A1 receptor of rat brain cortical membrane at 30 uM; outline: as §5

CC[C@H]1CN2C(=O)N(C)c3nc(-c4ccccc4)n(C)c3C2=N1
Ki (Adenosine receptor A2a [1]): 16.2 µM
Ki (Adenosine receptor A1 [2]): 4.7 µM

CN1C(=O)N2CCCCC/N=C\2c2c1ncn2C
Ki (Adenosine receptor A2a [1]): 51 µM
Ki (Adenosine receptor A1 [2]): 60.3 µM

CC[C@@H]1CN2C(=O)N(C)c3nc(-c4ccccc4)[nH]c3C2=N1
Kb [3]: 0.43 µM
Kb [4]: 2.5 µM
Ki (Adenosine receptor A2a [1]): 2.1 µM
Kb [5]: 2.1 µM
Ki (Adenosine receptor A1 [2]): 0.44 µM

CN1C(=O)N2CCCN=C2c2c1nc(Cl)n2C
Ki (Adenosine receptor A2a [1]): 11.9 µM
Ki (Adenosine receptor A1 [2]): 10.5 µM

CC[C@H]1CN2C(=O)N(C)c3[nH]c(/C=C/c4ccccc4)nc3C2=N1
Ki (Adenosine receptor A2a [1]): 0.67 µM
Ki (Adenosine receptor A1 [2]): 0.73 µM

CC[C@H]1CN2C(=O)N(C)c3nc(/C=C/c4ccccc4)n(C)c3C2=N1
Ki (Adenosine receptor A3): 30.6 µM
Kb [3]: 33 µM
Kb [4]: 1 µM
Ki (Adenosine receptor A2a [1]): 0.424 µM
Kb [5]: 3.7 µM
Ki (Adenosine receptor A1 [2]): 14.9 µM

CCC1CN2C(=O)N(C)c3[nH]c(-c4ccccc4)nc3C2=N1 (configuration not stated)
Ki (Adenosine receptor A2a [1]): 3.1 µM
Ki (Adenosine receptor A1 [2]): 0.265 µM

Cn1cnc2c1C1=NCCN1C(=O)N2
Ki (Adenosine receptor A2a [1]): 40.9 µM
Ki (Adenosine receptor A1 [2]): 65.5 µM

C[C@H]1CN2C(=O)N(C)c3ncn(C)c3C2=N1
Displacement [6]: 10%
Displacement [7]: 46%

Cn1c(-c2ccccc2)nc2c1C1=NCCN1C(=O)N2
Ki (Adenosine receptor A3): 0.047 µM
KB (Adenosine receptor A1 [8]): 500 nM
KB (Adenosine receptor A2b): 7 µM
Ki (Adenosine receptor A2a [1]): 11.9 µM
KB (Adenosine receptor A2a [9]): 17.2 µM
Ki (Adenosine receptor A1 [2]): 1.83 µM

CC[C@@H]1CN2C(=O)N(C)c3ncn(C)c3C2=N1
Ki (Adenosine receptor A2a [1]): 28.3 µM
Ki (Adenosine receptor A1 [2]): 75.5 µM

CN1C(=O)N2CCN=C2c2c1nc(-c1ccccc1)n2C
Ki (Adenosine receptor A3): 3.33 µM
Ki (Adenosine receptor A2a [1]): 20.3 µM
solubility [10]: 1.45 mM (≈ 408 µg/mL)
Ki (Adenosine receptor A1 [2]): 9.7 µM

CN1C(=O)N2CCCCN=C2c2c1ncn2C
Ki (Adenosine receptor A2a [1]): 18.5 µM
Ki (Adenosine receptor A1 [2]): 19.8 µM

C[C@@H]1CN2C(=O)N(C)c3ncn(C)c3C2=N1
Displacement [11]: 12%
Displacement [12]: 14%

CC[C@H]1CN2C(=O)N(C)c3[nH]c(-c4ccccc4)nc3C2=N1
Kb [3]: 0.063 µM
Kb [4]: 4.3 µM
Ki (Adenosine receptor A2a [1]): 3.33 µM
Kb [5]: 7.6 µM
Ki (Adenosine receptor A1 [2]): 0.115 µM

Cn1c(=O)c2[nH]cnc2n(C)c1=O.O [THEOPHYLLINE]
Kb [13]: 16 µM
solubility [10]: 44.4 mM

CCC1CN2C(=O)N(C)c3nc(-c4ccccc4)n(C)c3C2=N1 (configuration not stated)
Displacement [14]: 17%
Ki (Adenosine receptor A2a [1]): 19.2 µM
Ki (Adenosine receptor A1 [2]): 6.1 µM

CC[C@@H]1CN2C(=O)N(C)c3nc(/C=C/c4ccccc4)n(C)c3C2=N1
Ki (Adenosine receptor A3): 1.7 µM
Ki (Adenosine receptor A2a [1]): 0.547 µM
Ki (Adenosine receptor A1 [2]): 21.7 µM

CN1C(=O)N2CCN=C2c2c1ncn2C
Displacement [14]: 40%
solubility [15]: 1210 mM (≈ 248000 µg/mL)
Ki (Adenosine receptor A2a [1]): 20.7 µM
Ki (Adenosine receptor A1 [2]): 79.6 µM

CC[C@@H]1CN2C(=O)N(C)c3nc(-c4ccccc4)n(C)c3C2=N1
Ki (Adenosine receptor A2a [1]): 36.3 µM
Ki (Adenosine receptor A1 [2]): 17.5 µM

Cn1c(=O)c2[nH]c(-c3ccccc3)nc2n(C)c1=O [8-PHENYL THEOPHYLLINE]
Ki (Adenosine receptor A2a [1]): 0.83 µM

Cn1c(=O)c2c(nc(/C=C/c3ccccc3)n2C)n(C)c1=O
solubility [10]: 0.0028 mM (≈ 0.83 µg/mL)

CN1C(=O)N2CCCN=C2c2c1ncn2C
Ki (Adenosine receptor A2a [1]): 28.5 µM
Ki (Adenosine receptor A1 [2]): 43.2 µM

CC[C@@H]1CN2C(=O)N(C)c3[nH]c(/C=C/c4ccccc4)nc3C2=N1
Ki (Adenosine receptor A3): 0.64 µM
Ki (Adenosine receptor A2a [1]): 0.89 µM
Ki (Adenosine receptor A1 [2]): 0.95 µM

CC1CN=C2c3c(ncn3C)N(C)C(=O)N21 (configuration not stated)
Ki (Adenosine receptor A2a [1]): 64.6 µM
Ki (Adenosine receptor A1 [2]): 59 µM

C[C@H]1CN=C2c3c(ncn3C)N(C)C(=O)N21
Ki (Adenosine receptor A2a [1]): 12 µM
Ki (Adenosine receptor A1 [2]): 70 µM

CCCn1c(=O)[nH]c(=O)c2nc[nH]c21
Kb [13]: 18 µM

Cn1c(=O)c2c(ncn2C)n(C)c1=O
Kb [5]: 25 µM

CCC1CN2C(=O)N(C)c3ncn(C)c3C2=N1 (configuration not stated)
Displacement [16]: 46%
Ki (Adenosine receptor A2a [1]): 16.2 µM
Displacement [17]: 28%

Cn1c(=O)c2c(nc(-c3ccccc3)n2C)n(C)c1=O
solubility [10]: 0.487 mM (≈ 132 µg/mL)

Cn1c(=O)[nH]c2nc(-c3ccccc3)n(C)c2c1=O
Kb [3]: 0.32 µM
Kb [4]: 5.7 µM
Kb [5]: 5.2 µM

Cn1cnc2c1C1=NCCN1C(=O)N2Cc1ccccc1
Displacement [18]: 24%
Ki (Adenosine receptor A2a [1]): 16.1 µM

C[C@@H]1CN=C2c3c(ncn3C)N(C)C(=O)N21
Ki (Adenosine receptor A2a [1]): 50.4 µM
Ki (Adenosine receptor A1 [2]): 23 µM

CC[C@H]1CN2C(=O)N(C)c3ncn(C)c3C2=N1
Displacement [16]: 50%
Ki (Adenosine receptor A2a [1]): 10.9 µM

Cn1c(=O)c2nc(/C=C/c3ccccc3)[nH]c2n(C)c1=O
solubility [10]: 0.00022 mM (≈ 0.0621 µg/mL)
